Experimental data as given in the EternaBench riboswitch data.

Tested on: MS2 coat protein
Test: apparent Kd, MS2 coat protein; higher = weaker binding; RNA-MaP array; tryptophan 2.4 mM where present
Method in brief: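 Each design was made on Illumina sequencing-chip clusters by stalled E. coli RNA polymerase and titrated with SNAP-549-labelled MS2 coat protein from 0.7 or 1.5 nM, doubling to 3 µM, in the absence and then the presence of constant ligand. The buffer was 100 mM Tris-HCl pH 7.5, 80 mM KCl, 4 mM MgCl2, BSA, DTT, yeast tRNA and Tween-20. The apparent Kd is the median of filtered per-cluster fits of binding curves, with green signal normalised to red-channel RNA signal and control-cluster median Fmax.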

[1] = designed as: OFF switch for tryptophan, no ligand
[2] = ligand present: tryptophan, designed as: OFF switch for tryptophan
[3] = designed as: ON switch for tryptophan, no ligand
[4] = ligand present: tryptophan, designed as: ON switch for tryptophan

Row | Sequence | apparent Kd [1] | apparent Kd [2] | apparent Kd [3] | apparent Kd [4]
1 | GAGUAGUAGACGGCCGCCACUAAACAUGAGGAUCACCCAUGUAGUGAUCCGUUACCUAGCGUAGAUAGGACCGGGUCAGAUAGUA | 0.026 µM | 0.0292 µM | – | –
2 | AAUAAUAGGUGAUCCUGACGAGUGGCAUAACGAGGACCGGUACGGCCGCCACUCGAACAUGAGGAUCACCCAUGUAGCCACUCGA | – | – | 0.312 µM | 0.393 µM
3 | AGCCACUCGAGUGAUCCUCACGAGUGGCAACGAGGACCGGUACGGCCGCCACUCGAAUAACAUGAGGAUCACCCAUGUUUAUAAU | – | – | 0.0932 µM | 0.0962 µM
4 | UUUAUUAUUGACUCGUUAUUGUUUUUGGAUCGAGGACCGGUACGGCCGCCACUCGUGAUAUACAUGAGGAUCACCCAUGUUAGCA | – | – | 0.0149 µM | 0.0128 µM
5 | UUAGUAACGACGGCCGCCACUGGAUAUGAACAUGAGGAUCACCCAUGUAGAGAUCCUAGAAUAAACAGGACCGGGUCUGAUAAUA | 0.0172 µM | 0.0534 µM | – | –
6 | GGAGCUACGUCGGCCGCCACUAGCGGAUAUUACGUGUACAUGAGGAUCACCCAUGUAAUACGGUUUAGGACCGGGACGUAGCUCC | 0.0173 µM | 0.0165 µM | – | –
7 | UCGUUUUAGUCGGCCGCCACUGUAUGCAUGUUUAACAUGAGGAUCACCCAUGUCCCGUACUAUAACAGGACCGGGACGUAAUAGA | – | – | 0.168 µM | 0.1 µM
8 | CUGCCUGCCUCACAUGAGGAUCACCCAUGUCGAGGACCGGUACGGCCGCCACUCGUCGUCGGUAAUACAGGCAUUGAAUAAUAUA | 0.0103 µM | 0.0375 µM | – | –
9 | AUGGUCGACGAUCUGCGAAAAGCAGAUCGACGAGGACCGGUACGGCCGCCACUCGUGUUUAUUUAACAUGAGGAUCACCCAUGUA | – | – | 0.0802 µM | 0.0223 µM
10 | GGAUCAGGAUCGGCCGCCACUGAUAGUGAUCCAACGACAUGAGGAUCACCCAUGUACAUUUUAAUCAGGACCGGGAUCAAGUUCC | 0.129 µM | 0.209 µM | – | –
11 | CUAUAAGUACCGGUCCUCAGAUCCUCAUGACGAGGACCGGUACGGCCGCCACUCGAAACAUGAGGAUCACCCAUGUAAUAAUACC | 0.0355 µM | 0.0199 µM | – | –
12 | GGUAUAUAGGCGGCCGCCACUGAUUUUCAUAUAUAUAUAACAUGAGGAUCACCCAUGUAGAUAUACAGGACCGGGCCUAUAUAUU | – | – | 0.0149 µM | 0.0128 µM
13 | UGUCAUGGAAACAUGACUGGUUCUACCGGUCGAGGACCGGUACGGCCGCCACUCGAUUGGUGGCACAUGAGGAUCACCCAUGUUA | – | – | 0.0282 µM | 0.03 µM
14 | UGUGUGUGACCAGGAAAUGGUCACACACAGCGAGGACCGGUACGGCCGCCACUCGGCCGUACAUGAGGAUCACCCAUGUCGGGUA | – | – | 0.674 µM | 0.741 µM
15 | CUAUAUAUAGCGGCCGCCACUUACUCAUGAGGUAACAACAUGAGGAUCACCCAUGUUUGAGGAUCAAGGACCGGGCUAUAUAUAG | – | – | 0.0282 µM | 0.0167 µM
16 | CUACAUUUGUAGAAACCGGUCAACAAUAAUCGAGGACCGGUACGGCCGCCACUCGAUGUGAAAUACACAUGAGGAUCACCCAUGU | – | – | 0.0159 µM | 0.0169 µM
17 | AGUCACUCGAGGUGAUCUGACGAGUGGCAACGAGGACCGGUACGGCCGCCACUCGAAUAAACAUGAGGAUCACCCAUGUACAAAU | – | – | 0.213 µM | 0.196 µM
18 | ACAUGAGGAUCACCCAUGUUAAACAGGGUGCGAGGACCGGUACGGCCGCCACUCGGACAUUAUUACGAGUGAAUGGUAACGAUGU | 0.0199 µM | 0.02 µM | – | –
19 | GUGUUAUGGUCGGCCGCCACUCUGACAUGAGGAUCACCCAUGUUGUACAUGAGGAUCACCCAUGUGAGGACCGGGACACGUGCGA | 0.401 µM | 0.442 µM | – | –
20 | AGAGCAUUGACGGCCGCCACUCGUGUCACAUGAGGAUCACCCAUGUGAUGGGUGAUAGCCCGGUUGAGGACCGGGUCAAUGCUCA | – | – | 0.0137 µM | 0.0192 µM
21 | CUACAUUUGUAGAAACCGGUCACCGUUACUCGAGGACCGGUACGGCCGCCACUCGUGUCACGUGAUACAUGAGGAUCACCCAUGU | – | – | 0.0374 µM | 0.0313 µM
22 | GCAUCCUAGUCGGCCGCCACUGCAUGUAGGCAGUGCUGCUACAAACAUGAGGAUCACCCAUGUAGCAGGACCGGGACUAGGAUGC | – | – | 0.015 µM | 0.0131 µM
